# Measured values: ChEMBL document CHEMBL1142722, “Discovery and selection of TMC114, a next generation HIV-1 protease inhibitor” (J Med Chem, 2005)
# pEC50: −log10 of the molar value.
# Experiments:
# [1] = tested on: Human immunodeficiency virus 1; assay: Effective concentration against PI-Resistant HIV strain (M4); assay type: functional, organism-based; settings: for pEC50: Human immunodeficiency virus 1
# Outline: (§1)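 MTT cytopathic-effect assay in MT-4 cells infected with recombinant HIV carrying clinical-isolate-derived protease and RT sequences in an HXB2-derived backbone. Inoculum 200-250 CCID50/well, 30 000 cells/well, compound over a concentration range. Incubation 5 days at 37 °C, 5% CO2. […] Cytotoxicity run in parallel on mock-infected cells.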
# [2] = tested on: Human immunodeficiency virus 1; assay: Effective concentration against PI-Resistant HIV strain (M3); assay type: functional, organism-based; settings: for pEC50: Human immunodeficiency virus 1; outline: as §1
# [3] = tested on: Human immunodeficiency virus 1; assay: Effective concentration as average activity on mutant HIV panel (AVMUT); assay type: functional, organism-based; settings: for pEC50: Human immunodeficiency virus 1
# Outline: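 Mean pEC50 across the panel of PI-resistant recombinant clinical-isolate strains. Each strain was tested by MTT CPE assay in MT-4 cells at 200-250 CCID50/well and 30 000 cells/well, read after 5 days at 37 °C, 5% CO2.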
# [4] = tested on: Human immunodeficiency virus 1; assay: Effective concentration against PI-Resistant HIV strain (M5); assay type: functional, organism-based; settings: for pEC50: Human immunodeficiency virus 1; outline: as §1
# [5] = tested on: Human immunodeficiency virus 1; assay: Effective concentration against PI-Resistant HIV strain (M2); assay type: functional, organism-based; settings: for pEC50: Human immunodeficiency virus 1; outline: as §1
# [6] = tested on: Human immunodeficiency virus 1; assay: Effective concentration against PI-Resistant HIV strain (M1); assay type: functional, organism-based; outline: as §1
# [7] = tested on: Human immunodeficiency virus 1; assay: Effective concentration of against HIV Wild Type (IIIB) strain; assay type: functional, organism-based; settings: for pEC50: Human immunodeficiency virus 1
# Outline: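 Wild-type HIV-1 IIIB was tested in MT-4 cells by MTT colorimetric CPE assay. Compound was serially diluted, with virus at 200-250 CCID50/well and 30 000 cells/well. […] Mock-infected cultures were run in parallel for cytotoxicity.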
# [8] = Percentage of remaining compound after 30 min incubation in rat liver microsomes was determined as metabolic stability; assay type: ADME, Microsome; settings: read-out: Remaining compound
# Outline: (§2)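 Compound incubated with rat, dog or human liver microsomes for 30 min at 37 °C. Residual parent compound in the reaction mixture was measured directly by LC-MS and expressed as % remaining.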
# [9] = Percentage of remaining compound after 30 min incubation in human liver microsomes was determined as metabolic stability; assay type: ADME, Microsome; settings: read-out: Remaining compound; outline: as §2
# [10] = Percentage of remaining compound after 30 min incubation in dog liver microsomes was determined as metabolic stability; assay type: ADME, Canis lupus familiaris, Microsome; settings: read-out: Remaining compound; outline: as §2
# [11] = Time to reach maximum concentration in dog after 80 mg/kg oral administration; assay type: ADME, organism-based, Canis lupus familiaris; set-up: dose 80 mg/kg, route oral; settings: in vivo
# Outline: (§3)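 Single oral dose of 80 mg/kg given to dogs as a PEG400 solution. Plasma exposure parameters are reported as the mean of four measurements, with the standard deviation in parentheses.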
# [12] = Maximum plasma concentration in dog after 80 mg/kg oral administration; assay type: ADME, organism-based, Canis lupus familiaris; set-up: dose 80 mg/kg, route oral; outline: as §3
# [13] = Half-life in dog after 80 mg/kg oral administration; assay type: ADME, organism-based, Canis lupus familiaris; set-up: dose 80 mg/kg, route oral; settings: in vivo; outline: as §3
# [14] = Area under concentration time curve value in dog after 80 mg/kg oral administration; assay type: ADME, organism-based, Canis lupus familiaris; set-up: dose 80 mg/kg, route oral; settings: in vivo; outline: as §3
SMILES,pEC50 [1],pEC50 [2],pEC50 [3],pEC50 [4],pEC50 [5],pEC50 [6],pEC50 [7],Log EC50 [1],Log EC50 [2],Log EC50 [3],Log EC50 [4],Log EC50 [5],Log EC50 [7],remaining at 0.5 h [8] [%],remaining at 0.5 h [9] [%],remaining at 0.5 h [10] [%],Tmax [11] [h],Cmax [12] [ng/mL],half-life [13] [h],AUC last [14] [ng·h/mL]
CC(C)CN(C[C@@H](O)[C@H](Cc1ccccc1)NC(=O)O[C@@H]1CO[C@@H]2OCC[C@@H]21)S(=O)(=O)c1ccc(N)cc1,7.67,7.67,7.51,7.58,7.22,7.43,7.97,–,–,–,–,–,–,–,–,–,–,–,–,–
CC(C)CN(C[C@@H](O)[C@H](Cc1ccccc1)NC(=O)O[C@H]1CO[C@H]2OCC[C@H]21)S(=O)(=O)c1ccc(N)cc1 (stereo in doubt; form 1),–,–,–,–,–,–,–,-6.84,-6.76,-6.81,-6.9,-6.72,-7.36,–,–,–,–,–,–,–
CC(=O)c1ccc(S(=O)(=O)N(CC(C)C)C[C@@H](O)[C@H](Cc2ccccc2)NC(=O)O[C@H]2CO[C@H]3OCC[C@H]32)cc1,–,8.22,7.86,7.93,7.80,7.50,8.71,–,–,–,–,–,–,–,–,–,–,–,–,–
CC(C)(C)NC(=O)[C@@H]1CN(Cc2cccnc2)CCN1C[C@@H](O)C[C@@H](Cc1ccccc1)C(=O)N[C@H]1c2ccccc2C[C@H]1O,–,–,–,–,–,–,–,–,–,–,–,–,–,97,95,85,–,–,–,–
COc1ccc(S(=O)(=O)N(CC(C)C)C[C@@H](O)[C@H](Cc2ccccc2)NC(=O)O[C@H]2CO[C@H]3OCC[C@H]32)cc1,8.33,8.65,8.35,8.54,8.22,7.99,9.23,–,–,–,–,–,–,25,56,11,0.6,1180,1.47,2700
CC(C)CN(C[C@@H](O)[C@H](Cc1ccccc1)NC(=O)OC1COC2OCCC12)S(=O)(=O)c1ccccc1 (mixture of isomers),7.38,7.32,7.17,7.51,6.87,6.78,8.56,–,–,–,–,–,–,–,–,–,–,–,–,–
CC(C)CN(C[C@@H](O)[C@H](Cc1ccccc1)NC(=O)O[C@H]1CO[C@H]2OCC[C@H]21)S(=O)(=O)c1ccc(CN)cc1,8.18,8.22,8.11,8.25,7.80,8.12,8.15,–,–,–,–,–,–,–,–,–,–,–,–,–
CC(C)CN(C[C@@H](O)[C@H](Cc1ccccc1)NC(=O)O[C@H]1CO[C@H]2OCC[C@H]21)S(=O)(=O)c1cccc(N)c1,7.58,7.55,7.37,7.58,7.32,6.12,8.36,–,–,–,–,–,–,–,–,–,–,–,–,–
CC(C)CN(C[C@@H](O)[C@H](Cc1ccccc1)NC(=O)O[C@H]1CO[C@H]2OCC[C@H]21)S(=O)(=O)c1ccc([N+](=O)[O-])cc1,7.66,8.34,7.67,7.34,7.53,7.47,8.61,–,–,–,–,–,–,–,–,–,–,–,–,–
CC(C)CN(C[C@@H](O)[C@H](Cc1ccccc1)NC(=O)O[C@H]1CO[C@H]2OCC[C@H]21)S(=O)(=O)c1ccc(N)cc1 (stereo in doubt; form 2),–,–,–,–,–,8.29,–,–,-8.14,-8.29,–,-8.14,-8.39,92,85,80,1,19100,0.781,74100
CC(C)CN(C[C@@H](O)[C@H](Cc1ccccc1)NC(=O)O[C@H]1CO[C@H]2OCC[C@H]21)S(=O)(=O)c1ccc(I)cc1,8.28,8.39,8.06,8.30,7.86,7.48,8.82,–,–,–,–,–,–,–,–,–,–,–,–,–
CC(C)CN(C[C@@H](O)[C@H](Cc1ccccc1)NC(=O)O[C@H]1CO[C@H]2OCC[C@H]21)S(=O)(=O)c1ccc(O)cc1,8.22,8.22,8.06,8.21,8.00,7.63,8.20,–,–,–,–,–,–,–,–,–,–,–,–,–
CC(C)CN(C[C@@H](O)[C@H](Cc1ccccc1)NC(=O)O[C@H]1CO[C@@H]2OCC[C@@H]21)S(=O)(=O)c1ccc(N)cc1,–,–,–,–,–,–,6.51,–,–,–,–,–,–,–,–,–,–,–,–,–
CC(C)CN(C[C@@H](O)[C@H](Cc1ccccc1)NC(=O)O[C@@H]1CO[C@H]2OCC[C@H]21)S(=O)(=O)c1ccc(N)cc1,5.95,6.32,6.01,–,5.65,6.12,6.62,–,–,–,–,–,–,–,–,–,–,–,–,–
CC(C)CN(C[C@@H](O)[C@H](Cc1ccccc1)NC(=O)O[C@H]1CO[C@H]2OCC[C@H]21)S(=O)(=O)c1ccc(C#N)cc1,7.05,7.40,7.01,6.86,6.81,6.94,8.28,–,–,–,–,–,–,–,–,–,–,–,–,–
CC(C)CN(C[C@@H](O)[C@H](Cc1ccccc1)NC(=O)O[C@H]1CO[C@H]2OCC[C@H]21)S(=O)(=O)c1ccc2c(c1)OCO2,8.40,8.46,8.19,8.39,8.19,7.49,9.21,–,–,–,–,–,–,21,52,53,2.5,3780,2.06,18100
CC(C)CN(C[C@@H](O)[C@H](Cc1ccccc1)NC(=O)O[C@H]1CCOC1)S(=O)(=O)c1ccc(N)cc1,6.77,6.71,6.49,6.13,6.69,6.13,7.43,–,–,–,–,–,–,83,116,81,–,–,–,–
Cc1ccc(S(=O)(=O)N(CC(C)C)C[C@@H](O)[C@H](Cc2ccccc2)NC(=O)OC2COC3OCCC23)cc1 (mixture of isomers),7.42,7.45,7.22,7.39,6.97,6.89,8.28,–,–,–,–,–,–,–,–,–,–,–,–,–
